Screening results: PubChem BioAssay, several laboratories
DAT uptake mod – human DAT dopamine uptake with cocaine, either direction; B-score at 10 µM; LLC-PK1 hDAT cells, [14C]-dopamine uptake with cocaine IC80; actives deviate in either direction; Q01959; 110,000 compounds, 1.3% hits;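 active means Z score or B-score, a plate-position-corrected score, falls beyond the plate's 99.7% confidence bounds, in either direction; inactive means both scores lie inside the 99.7% bounds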
Target sequence (Q01959 whole entry, looked up): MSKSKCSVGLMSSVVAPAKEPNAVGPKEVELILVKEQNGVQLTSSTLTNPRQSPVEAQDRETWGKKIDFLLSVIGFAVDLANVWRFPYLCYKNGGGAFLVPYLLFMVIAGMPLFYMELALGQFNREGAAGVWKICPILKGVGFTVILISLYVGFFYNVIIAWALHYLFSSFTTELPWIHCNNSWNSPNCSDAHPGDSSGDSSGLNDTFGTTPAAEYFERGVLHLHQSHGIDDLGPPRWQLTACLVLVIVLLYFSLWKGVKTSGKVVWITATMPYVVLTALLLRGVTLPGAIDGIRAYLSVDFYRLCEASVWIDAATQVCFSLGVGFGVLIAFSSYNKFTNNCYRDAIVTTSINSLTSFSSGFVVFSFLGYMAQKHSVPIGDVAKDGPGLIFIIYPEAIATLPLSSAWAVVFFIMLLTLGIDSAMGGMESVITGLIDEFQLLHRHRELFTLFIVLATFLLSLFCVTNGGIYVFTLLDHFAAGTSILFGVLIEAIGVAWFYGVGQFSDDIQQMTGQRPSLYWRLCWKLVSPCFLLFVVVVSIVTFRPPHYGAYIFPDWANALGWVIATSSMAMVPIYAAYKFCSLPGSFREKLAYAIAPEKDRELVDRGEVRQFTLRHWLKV
Measles CPE – protection of cells from measles virus; 140,000 compounds, 1.5% hits; protection (pct of control), % at 4 µM; Measles virus-infected cells, CPE protection, absorbance; in the data active means protection mostly above about 24%, no sharp cut-off; inactive means mostly below about 26%
Yeast lifespan up – extends the lifespan of yeast; S. cerevisiae growth with nicotinamide, OD615; deaD strain in restrictive glucose medium; inhibition of the nicotinamide effect, % at 10 µM; 130,000 compounds, 0.68% hits;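 active means inhibition above a set limit, placed 3 SD over the median of all compounds, cut at about 26% in these data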
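assay system = DeaD-strain S. cerevisiae | measured by = absorbance at 615 nm | probe or stimulus = nicotinamide 1.5 mM | buffer or medium = CSMM-D glucose medium, restrictive | times = 48 h at 30 °C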
Yeast growth inh – chemicals that inhibit yeast BB579 growth in restrictive medium (lifespan-shortening candidates). S. cerevisiae BB579 growth, OD615, 48 h. inhibition, % at 10 µM. 140,000 compounds, 0.51% hits. AID 804;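 active means inhibition above a set limit, 3 SD over the mean compound inhibition, cut at about 44% in these data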
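Assay system – yeast BB579 (DeaD) · Dosing – single compound dose of 10 µM, 0.25% DMSO final · Detection – OD615 turbidity measurement · Buffer or medium – CSMM-D restrictive synthetic medium containing dextrose (glucose) · Benchmarks – positive control amphotericin B 10 µg/mL · Incubation – 48 h exposure, 30 °C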
WT yeast gro inh – growth inhibition of WT yeast, mitochondrial fusion screen; mitochondrial fusion phenotypic screen, WT strain; AID 1362; inhibition, % at 10 µM; 190,000 compounds, 2.1% hits; in the data active means inhibition above about 58%; tested in S. cerevisiae
RAM network inh – blocks the yeast RAM network; inhibition, % at 50 µM; 190,000 compounds, 1.8% hits; S. cerevisiae dse1pr::URA3 reporter, 5-FOA growth OD615, 2 d; analog-sensitive cbk1-as2 kinase mutant strain; AID 868;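 active means inhibition above a set limit, 3 SD over mean compound inhibition, cut at about 8.4% in these data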;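 further: inhibition rescues growth on 5-FOA so higher OD means more RAM inhibition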
A number is an active result; i = inactive; nt = no result given; ! = not confirmed by another sample. Shown are actives, neighbours in structure and some others; about 6.1% of the full set was active somewhere.

SMILES	DAT uptake mod	Measles CPE	Yeast lifespan up	Yeast growth inh	WT yeast gro inh	RAM network inh
Cn1nnnc1SCCNCC#Cc1ccccc1	i	i	114	i	i	i
Cc1ccc(S(=O)(=O)N(CC(=O)NC2CCCCCC2)c2ccccc2F)cc1	i	i	i	i	i	i
COc1cccc(-c2cc(C(F)(F)F)nc(NCc3ccco3)n2)c1	i	i	i	i	i	8.9
Cc1cc(O)c(/C=N/Nc2ccc(F)cc2)c(=O)o1	nt	nt	nt	nt	i	i
CCOC(=O)C1=C(c2ccccc2)N=c2s/c(=C\c3ccco3)c(=O)n2C1c1cccs1 (stereo not given)	nt	i	i	i	i	i
COC(=O)CC(NC(=O)c1cccs1)c1ccc(OC)c(OC)c1 (stereo not given)	nt	nt	nt	nt	i	i
O=C1CCCC(=NCc2ccco2)C1	i	36	i	i	i	i
Cc1ccc(NC(=O)c2cc(-c3ccccc3)nn2-c2ccccc2)c(Br)c1	nt	i	i	i	65	i
Cc1cc(C)nc(Nc2n[nH]c(-c3ccc(N)cc3)n2)n1	i	25.8	i	i	59.6	i
Cc1cc(C)n(CC(O)Cn2c3ccc(Br)cc3c3cc(Br)ccc32)c(=O)n1 (stereo not given)	i	i	i	i	91	i
COc1ccc(C(=O)NCC(=O)OCC(=O)c2cc(OC)c(OC)c(OC)c2)cc1OC	nt	44	i	i	i	i
O=C(CC1(O)C(=O)N(Cc2ccccc2)c2ccccc21)c1ccncc1 (stereo not given)	i	i	i	i	i	i
COc1ccc(S(N)(=O)=O)cc1C(=O)NCCCN1CCN(c2cccc(Cl)c2)CC1	nt	i	i	i	i	i
COc1ccccc1N1CCN(Cc2cc(Br)c(O)c3ncccc23)CC1	i	i	i	97	i	i
O=C(N/N=C/c1ccc(OCCCF)cc1)c1cc(OCC(F)(F)F)ccc1OCC(F)(F)F	i	i	i	i	i	i
CSc1ccccc1-c1nnc(-c2ccccc2)o1	i	i	i	i	i	i
CN(C)CCC(=O)c1ccc2c(c1)OCO2	i	i	i	i	i	i
CCOC(=O)CCSc1nc(-c2ccc3c(c2)OCO3)cc(C(F)(F)F)c1C#N	i	i	i	i	i	11
C[C@H]1COC2=C1C(=O)C(=O)c1c2ccc2c1CCCC2(C)C	i	nt	nt	nt	74	i
Cc1cc(C)cc(NC(=O)N2CCCC2C(=O)NCc2ccco2)c1 (stereo not given)	nt	nt	nt	nt	i	i
N#Cc1c(SCC(N)=O)nsc1SCc1ccc(Cl)cc1	i	i	i	i	i	9.2
CC(=O)Nc1ccc(C(=O)OC2CCCCC2=O)cc1 (stereo not given)	i	i	i	i	i	i
CCCCn1c(N)c(N(CCOC)C(=O)COc2ccc(Cl)cc2)c(=O)[nH]c1=O	nt	nt	nt	nt	i	i
COc1ccc(/C=N/N2CCN(C)CC2)cc1O	i	28	i	i	i	i
COc1ccc(-c2n[nH]c(C(F)(F)F)c2-c2cc3ccccc3o2)c(O)c1	i	i	i	100	94	i
SMILES	DAT uptake mod	Measles CPE	Yeast lifespan up	Yeast growth inh	WT yeast gro inh	RAM network inh
CCCc1cc(=O)[nH]c(SCC(=O)c2cc(C)n(C3CC3)c2C)n1	i	i	i	i	i	i
Nc1c(-c2ccccc2)c(CSc2nc3ccccc3[nH]2)nn1-c1cccc(Cl)c1	nt	i	i	i	71	i
COc1ccc(-c2nc(C)ncc2N=Nc2ccccc2)cc1	i	i	i	i	98	i
CCCc1nc2c(nnn2Cc2ccccc2Cl)c(=O)[nH]1	nt	nt	nt	nt	i	i
Cc1ccn2c(/C=N/OCc3ccc(F)cc3)c(-c3ccc(Cl)cc3)nc2c1	i	i	i	i	i	9.7
CCCCC1(CC(=O)OCC)C(=O)N(c2ccccc2)N(c2ccccc2)C1=O	nt	i	i	i	i	i
COCCOC(=O)c1c(C)nc(SCC(=O)Nc2cccc3ccccc23)c(C#N)c1-c1ccco1	-8.2	i	i	i	i	i
CCCOC(=O)c1ccc(-c2c(C)noc2-c2ccc(OC)cc2O)o1	2.8	i	i	i	i	i
COc1ccc(OC)c(N(CC(=O)Nc2cccnc2)S(=O)(=O)c2ccc(C)cc2)c1	i	i	i	i	i	i
CC(NCC(O)COC1CCC(C(C)(C)C)CC1)c1ccccc1 (stereo not given)	nt	nt	nt	nt	72	i
COc1cccc(CN(C(=O)/C=C/c2ccc(Cl)cc2)C2CCS(=O)(=O)C2)c1 (stereo not given)	nt	nt	nt	nt	i	i
CC(NC(=O)Cc1cccs1)c1ccccc1 (stereo not given)	nt	nt	nt	nt	i	i
Cc1ccc(F)cc1NCC(=O)Nc1ccc(Cl)cc1F	nt	i	i	i	i	i
Cc1c(NC(=O)C2CCN(S(=O)(=O)c3ccc(Cl)cc3)CC2)c(=O)n(-c2ccccc2)n1C	i	62.3	i	i	i	i
Cc1ccc(C(C)(C)C)c(OCCCn2ccnc2)c1	nt	i	i	i	66	i
O=C(COC(=O)Cc1ccc(Br)cc1)NC12CC3CC(CC(C3)C1)C2	i	i	i	i	84	i
CC(=O)Nc1nc(SCC(=O)NCC2CCCO2)[nH]c(=O)c1NC(=O)c1cccs1 (stereo not given)	nt	nt	nt	nt	i	i
CCOc1ccc(CNC(=O)CCn2c(=O)oc3ccccc32)cc1	i	i	i	i	i	i
Cc1ccc(-n2nc(C(=O)c3ccccc3)n3c(=O)cc(-c4ccccc4)nc23)cc1	i	26	i	i	i	i
CNc1nc(-c2ccccc2)nc(-c2ccc(OC)cc2)c1C#N	nt	nt	nt	nt	i	i
Cc1ccc2nc(-c3ccccn3)cc(C(=O)NC3CCN(C)CC3)c2c1	i	67	i	i	i	i
CCCCCCc1cc2cc(S(=O)(=O)c3ccc(C)cc3)c(=O)oc2cc1O	i	i	i	i	i	i
Cn1nnnc1SCC(=O)Nc1ccc2c(c1)OCO2	nt	nt	nt	nt	i	i
CC1(C)CC(C(CC(=O)O)c2ccccc2)CCO1 (stereo not given)	i	i	i	i	i	i
Cc1ccc(CNC(=O)CSc2nc3ccccc3c(=O)n2CCCO)cc1	i	i	i	i	i	i
SMILES	DAT uptake mod	Measles CPE	Yeast lifespan up	Yeast growth inh	WT yeast gro inh	RAM network inh
O=S(=O)(c1ccccc1)N(Cc1nc(-c2ccccc2)no1)C1CCCCC1	i	nt	i	i	i	9.2
Nc1cc(N)nc(SCC(=O)Nc2ccc(Br)cc2Cl)n1	i	i	nt	i	i	i
CN(CC(=O)NCc1ccccn1)S(=O)(=O)c1ccc(Br)cc1	nt	nt	nt	nt	i	i
Cc1ccc(S(=O)(=O)N2N=C3CCCCC3C2(O)C(F)(F)F)cc1 (stereo not given)	nt	nt	nt	nt	i	i
COc1ccc(Cl)cc1-c1n[nH]c(=S)n1C1CCCCC1	i	i	i	i	i	i
CCn1cc(C(=O)OCC(=O)OC2CC(C)CCC2C(C)C)c(=O)c2ccc(C)nc21 (stereo not given)	i	i	i	i	70	i
Oc1c(Br)cc(Br)cc1/C=N/c1nc2c(s1)CCCC2	i	i	i	99	i	i
COC(=O)c1ccccc1NC(=S)N(Cc1ccc2c(c1)OCO2)Cc1cc2ccc(OC)cc2[nH]c1=O	nt	i	i	i	i	i
